Assay results: ChEMBL document CHEMBL4665767, “Synthesis and biological evaluation of semi-synthetic albocycline analogs” (2020)
In brackets after ≈: the same amount, converted by molar mass. Activity calls are given as the source filed them. No cut-off for these calls is given here.

Assays:
Staphylococcus aureus [1] = assay: Antibacterial activity against methicillin resistant Staphylococcus aureus USA300; assay type: functional
Method in brief: (§1)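 Broth microdilution MIC in Mueller Hinton broth. Stocks 12.8 mg/mL in DMSO, serially diluted twofold, 2 µL added per well (top final 256 µg/mL). Inoculum grown at 37 °C, 200 rpm to OD600 0.18, then diluted to 3x10^5 cells/mL final, checked by plate count. Incubated 16-24 h at 37 °C, technical duplicates. MIC read as lowest concentration with visible growth inhibition.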

Staphylococcus aureus [2] = assay: Antibacterial activity against methicillin sensitive Staphylococcus aureus UAMS1; assay type: functional
Method in brief: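 Broth microdilution in Mueller Hinton broth; DMSO stocks (12.8 mg/mL) serially diluted, 2 µL added per well, giving up to 256 µg/mL. Inoculum grown at 37 °C, 200 rpm to OD600 0.18, diluted to final 3x10^5 cells/mL, count confirmed by plating. Technical duplicate; 16-24 h at 37 °C; MIC = lowest concentration with visual growth inhibition.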

Escherichia coli = assay: Antibacterial activity against Escherichia coli; assay type: functional, organism-based
Acinetobacter baumannii = assay: Antibacterial activity against Acinetobacter baumannii; assay type: functional, organism-based
Pseudomonas aeruginosa = assay: Antibacterial activity against Pseudomonas aeruginosa; assay type: functional, organism-based
Method in brief: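 Twofold serial dilutions in 96-well microtiter plates from a 10 mg/mL DMSO starting concentration; DMSO solvent control, kanamycin positive control. Wells inoculated with 1:100 dilution of overnight cultures (P. aeruginosa strain PA10). Incubated 37 °C for 24 h; MIC scored as lowest well showing growth inhibition.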

Staphylococcus aureus [3] = assay: Potency index, ratio of albocycline MIC to test compound MIC for methicillin resistant Staphylococcus aureus USA300; assay type: functional
Staphylococcus aureus [4] = assay: Antibacterial activity against vancomycin-resistant Staphylococcus aureus; assay type: functional; method in brief: as §1
Staphylococcus aureus [5] = assay: Antibacterial activity against methicillin resistant Staphylococcus aureus; assay type: functional; method in brief: as §1
Staphylococcus aureus [6] = assay: Antibacterial activity against vancomycin-intermediate Staphylococcus aureus; assay type: functional; method in brief: as §1

Compound	MIC (Staphylococcus aureus [1])	MIC (Staphylococcus aureus [2])	further results
CO[C@H]1/C=C/[C@@](C)(O)/C=C/C(=O)O[C@H](C)[C@@H](C)CC/C=C/1COP(=O)(Oc1ccccc1)Oc1ccccc1	> 256 µg/mL	> 256 µg/mL	
C/C1=C\CC[C@H](C)[C@@H](C)OC(=O)/C=C/[C@](C)(O)/C=C/[C@@H]1O	4 µg/mL (≈ 13.6 µM)	8 µg/mL (≈ 27.2 µM)	
CO[C@H]1/C=C/[C@@](C)(O)/C=C/C(=O)O[C@H](C)[C@@H](C)CC/C=C/1CO		32 µg/mL (≈ 98.6 µM)	
COC/C1=C\CC[C@H](C)[C@@H](C)OC(=O)/C=C/[C@](C)(O)/C=C/[C@@H]1OC		128 µg/mL (≈ 378 µM)	
CO[C@H]1/C=C/[C@@](C)(O)C(SCCN)CC(=O)O[C@H](C)[C@@H](C)CC/C=C/1C (mixture of isomers)	256 µg/mL	128 µg/mL	Activity (Escherichia coli): inactive; Activity (Acinetobacter baumannii): inactive; Activity (Pseudomonas aeruginosa): inactive
C#CCO[C@@]1(C)/C=C/C(=O)O[C@H](C)[C@@H](C)CC/C=C(\C)[C@@H](OC)/C=C/1		> 256 µg/mL	
CO[C@H]1/C=C/[C@@](C)(OC(=O)c2ccc(F)cc2)/C=C/C(=O)O[C@H](C)[C@@H](C)CC/C=C/1C	1 µg/mL (≈ 2.32 µM)	1 µg/mL (≈ 2.32 µM)	Ratio (Staphylococcus aureus [3]): 2
CO[C@H]1/C=C/[C@@](C)(O)/C=C/C(=O)O[C@H](C)[C@@H](C)CC/C=C/1C	2 µg/mL (≈ 6.48 µM)	2 µg/mL (≈ 6.48 µM)	MIC (Staphylococcus aureus [4]): 0.5 µg/mL (≈ 1.62 µM); MIC (Staphylococcus aureus [5]): 0.5 µg/mL (≈ 1.62 µM); MIC (Staphylococcus aureus [6]): 0.5 µg/mL (≈ 1.62 µM)
CO[C@H]1/C=C/[C@@](C)(O)/C=C/C(=O)O[C@H](C)[C@@H](C)CC/C=C/1C=O		32 µg/mL (≈ 99.3 µM)	
